From ChEMBL document CHEMBL3352584, “Novel DNA gyrase inhibiting spiropyrimidinetriones with a benzisoxazole scaffold: SAR and in vivo characterization” (J Med Chem, 2014) come the findings set out here.

In brackets after ≈: the same amount, converted by molar mass.

For data set [1], the system named is Streptococcus pneumoniae. As to the kind of experiment: Antimicrobial activity against Streptococcus pneumoniae by broth microdilution method. The data set is classed as functional. The gist of the method:
(§1)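 Broth microdilution following CLSI guidelines. Values under 12.5 μM are averages of three or more replicates.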
In general terms: In broth dilution the organism is exposed to a series of concentrations in liquid medium.

Data set [2] has as its system Staphylococcus aureus. As to the kind of experiment: Antimicrobial activity against methicillin-sensitive Staphylococcus aureus by broth microdilution method. The data set is classed as functional. Summed up:
as §1

Data set [3] can be described thus: Fraction unbound in human plasma at 10 uM after 16 hrs by LC-MS/MS analysis. The data set is classed as ADME, cell-free. Summed up:
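Compound at 10 μM in human, rat or mouse plasma, equilibrium dialysis against buffer at 37 °C for 16 h. Buffer and plasma concentrations measured by LC-MS/MS, and the free fraction taken from their ratio.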

The test system of data set [4] is Staphylococcus aureus. As to the kind of experiment: Antimicrobial activity against methicillin-resistant and quinolone-resistant Staphylococcus aureus by broth microdilution method. The data set is classed as functional. The gist of the method: as §1
For data set [5], the system named is Escherichia coli. As to the kind of experiment: Antimicrobial activity against Escherichia coli by broth microdilution method. The data set is classed as functional. The gist of the method:
as §1

Data set [6] relates to Escherichia coli. Briefly: Antimicrobial activity against tolC-deficient Escherichia coli by broth microdilution method. The data set is classed as functional. The gist of the method: as §1
Data set [7] deals with Haemophilus influenzae. As to the kind of experiment: Antimicrobial activity against Haemophilus influenzae by broth microdilution method. The data set is classed as functional. The gist of the method: as §1
The target in data set [8] is DNA gyrase (Escherichia coli, UniProt P0AES4+P0AES6). As to the kind of experiment: Inhibition of Escherichia coli DNA gyrase using fluorescence-tagged DNA by fluorescenct polarization assay. The data set is classed as protein-complex assay. The gist of the method:
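E. coli DNA gyrase supercoiling assay. The read-out was differential binding of a fluorescence-tagged DNA to relaxed versus supercoiled DNA, giving IC50.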

Data set [9] is described as follows: Solubility of the compound. The data set is classed as physicochemical.
For data set [10], the system named is Streptococcus pyogenes. Briefly: Antimicrobial activity against Streptococcus pyogenes by broth microdilution method. The data set is classed as functional. Summed up:
as §1

One may read the fraction unbound as the share of the substance not bound to proteins or other matrix. A low value points to little free substance. Usually IC50 stands for the point on the concentration scale where inhibition reaches its midpoint. Read a high IC50 as a need for much substance. By solubility is commonly meant the concentration that dissolves in the medium under given conditions. The low end stands for a poorly soluble substance, the high end for a readily soluble substance. Consider `Cc1noc2c(F)c3c(cc12)CC1(C(=O)NC(=O)NC1=O)[C@@H]1[C@@H](C)O[C@@H](C)CN31`, for which the MIC was > 200 µM in [1]; > 200 µM in data set [2]; > 200 µM in data set [4]; > 200 µM in [5]; 50 µM (≈ 20.1 µg/mL) in data set [6]; > 200 µM in [7]. This molecule also showed a fraction unbound at 16 h, 10 µM in [3] of 0.035. Moreover, the half-maximal inhibitory concentration (IC50) in data set [8] was > 83000 nM. Besides, in data set [9], the solubility was > 1000 µM.

On to `O=C(O)c1cn(C2CC2)c2cc(N3CCNCC3)c(F)cc2c1=O` [CIPROFLOXACIN], for which the MIC in data set [10] is 1.5 µM (≈ 0.497 µg/mL); in data set [1], 1.5 µM (≈ 0.497 µg/mL); in [2], 0.91 µM (≈ 0.302 µg/mL); in [4], 96 µM (≈ 31.8 µg/mL); in data set [5] it was 0.06 µM (≈ 0.0199 µg/mL); in [6] it was < 0.1 µM. The MIC in data set [7] was < 0.1 µM.

As to `COCc1noc2c(F)c3c(cc12)CC1(C(=O)NC(=O)NC1=O)C1C(C)OC(C)CN31` (racemic), the MIC in [10] is 6.2 µM (≈ 2.68 µg/mL); in data set [1], 12 µM (≈ 5.19 µg/mL); in data set [2], 3.1 µM (≈ 1.34 µg/mL); in data set [4], 6.2 µM (≈ 2.68 µg/mL); in data set [5], 200 µM (≈ 86.5 µg/mL); in [6], ≤ 0.2 µM. The same molecule returned an MIC in data set [7] of 12 µM (≈ 5.19 µg/mL). The molecule further had a fraction unbound at 16 h, 10 µM in data set [3] of 0.096. In addition, the midpoint of inhibition in data set [8], the IC50, lay at 1600 nM. This molecule had a solubility in data set [9] of 180 µM (≈ 77.8 µg/mL).

As for `C[C@@H]1CN2c3c(cc4c(N)noc4c3F)CC3(C(=O)NC(=O)NC3=O)[C@H]2[C@H](C)O1`, the MIC in [10] is 3.1 µM (≈ 1.25 µg/mL); in [1], 6.2 µM (≈ 2.5 µg/mL); in [2], 25 µM (≈ 10.1 µg/mL); in [4] it was 50 µM (≈ 20.2 µg/mL); in [5], 100 µM (≈ 40.3 µg/mL); in [6], ≤ 0.2 µM. Besides, in data set [7], the MIC was determined as 1.6 µM (≈ 0.645 µg/mL). This molecule also had a fraction unbound at 16 h, 10 µM in data set [3] of 0.13. In data set [8], this molecule had a half-inhibitory concentration (IC50) of 260 nM. Besides, the solubility in [9] was 330 µM (≈ 133 µg/mL).

Consider `Cc1noc2c(F)c3c(cc12)CC1(C(=O)NC(=O)NC1=O)C1C(C)OC(C)CN31` (racemic), for which the MIC amounted to 21 µM (≈ 8.45 µg/mL) in data set [1]; 2.8 µM (≈ 1.13 µg/mL) in [2]; 2.5 µM (≈ 1.01 µg/mL) in [4]; 100 µM (≈ 40.2 µg/mL) in data set [5]; 0.3 µM (≈ 0.121 µg/mL) in [6]; 2.5 µM (≈ 1.01 µg/mL) in [7]. The molecule also yielded a fraction unbound at 16 h, 10 µM in data set [3] of 0.063. This molecule displayed a half-inhibitory concentration (IC50) in data set [8] of 380 nM. Further, in [9], the solubility is > 1000 µM.

In the case of `COc1noc2c(F)c3c(cc12)CC1(C(=O)NC(=O)NC1=O)[C@H]1[C@H](C)O[C@H](C)CN31`, the MIC in data set [10] was 6.2 µM (≈ 2.59 µg/mL); in [1] it was 25 µM (≈ 10.5 µg/mL); in [2], 3.1 µM (≈ 1.3 µg/mL); in data set [4], 3.1 µM (≈ 1.3 µg/mL); in data set [5], 200 µM (≈ 83.7 µg/mL); in data set [6] it was ≤ 0.2 µM. In addition, the MIC in data set [7] was 3.1 µM (≈ 1.3 µg/mL). This molecule gave a free fraction (fraction unbound) at 16 h, 10 µM in data set [3] of 0.09. The half-maximal inhibitory concentration (IC50) in data set [8] amounted to 970 nM. The molecule further registered a solubility in data set [9] of 510 µM (≈ 213 µg/mL).

Regarding `Cc1noc2c(F)c3c(cc12)CC1(C(=O)NC(=O)NC1=O)[C@@H]1[C@@H](C)O[C@H](C)CN31`, the MIC in [10] is 200 µM (≈ 80.5 µg/mL); in data set [1], 100 µM (≈ 40.2 µg/mL); in [2], 25 µM (≈ 10.1 µg/mL); in data set [4], 50 µM (≈ 20.1 µg/mL); in data set [5] it was > 200 µM; in [6], 1.6 µM (≈ 0.644 µg/mL). In addition, the MIC in data set [7] was determined as 25 µM (≈ 10.1 µg/mL). For the same molecule, the unbound share (fraction unbound) at 16 h, 10 µM in data set [3] was 0.082. Further, 13000 nM corresponded to half-maximal inhibition in data set [8] (IC50). The solubility in [9] came to 190 µM (≈ 76.5 µg/mL).

For `CC1CN2c3c(cc4c(C(C)(C)C)noc4c3F)CC3(C(=O)NC(=O)NC3=O)C2C(C)O1` (racemic), the MIC in data set [10] was 50 µM (≈ 22.2 µg/mL); in [1], 200 µM (≈ 88.9 µg/mL); in data set [2], 18 µM (≈ 8 µg/mL); in data set [4] it was 18 µM (≈ 8 µg/mL); in [5], > 200 µM; in data set [6], 3.1 µM (≈ 1.38 µg/mL). The MIC in data set [7] was 200 µM (≈ 88.9 µg/mL). The fraction unbound at 16 h, 10 µM in data set [3] was 0.042. Also, half-maximal inhibition in [8] (IC50) required 4000 nM. In data set [9], this molecule returned a solubility of 770 µM (≈ 342 µg/mL).
